Shown are actives, neighbours in structure and some others; about 2.7% of the full set was active somewhere.
E-sel inducer = E-selectin induction in HUVECs, primary screen, imaging, HUVEC, immunofluorescence imaging, single point. P16581. normalized: neutral wells 0, TNF-alpha wells 100. activation, % at 7.58 µM. actives 0.37% (n = 260,000);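 active = mean E-selectin-positive cell signal at least 10% of the positive control, reached in at least 60% of replicates, without over 20% cell loss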
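material = human umbilical vein endothelial cells (HUVEC), E-selectin induction | quantity = 3,000 cells/well | medium = EGM-2 growth medium on 0.1% gelatin-coated wells | technique = immunofluorescence imaging | read-out basis = % PE-positive cells | control set = TNF-alpha positive control, DMSO neutral control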
S100A4 MyoIIA = inhibitors of S100A4-myosin IIA peptide binding, primary screen, biochemical, fluorescence polarization, TAMRA-MyoIIA peptide; inhibition, % at 10.7 µM; AID 652163, 2013; actives 0.14% (n = 360,000); Protein S100-A4 (Homo sapiens), P26447;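 active = mean inhibition of at least 70% across replicates, with every replicate also reaching that level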
Target sequence (P26447 whole entry, looked up): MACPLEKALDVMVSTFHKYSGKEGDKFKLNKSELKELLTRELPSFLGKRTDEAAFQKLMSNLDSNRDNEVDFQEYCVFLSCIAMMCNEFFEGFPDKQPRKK
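Compound dosing: one dose per compound; test system: human S100A4 monomer with TAMRA-labelled myosin IIA peptide; probe or stimulus: TAMRA-labelled myosin IIA heavy-chain peptide probe, 5 nM; medium: HEPES buffer with Ca2+, pH 7.2; schedule: 5 min incubation before reading; benchmarks: neutral control DMSO, positive control TFP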
HIV Env fusion = inhibitors of HIV-1 Env-driven cell-cell fusion, primary screen, HeLa-JRFL effector, CEM21 target cells, luciferase; inhibition, % at 12.3 µM; actives 1.1% (n = 360,000); AID 651610, 2012;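 active = mean replicate inhibition score of at least 50 and every replicate individually at or above 50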;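 note: 0% = plate neutral controls and 100% = maraviroc near 300 nM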
FGF22 binding = binders of human FGF22 protein, primary screen, FGF22 synaptogenesis inhibitor project, biophysical, thermal shift, single point | activity (Tm shift, normalised), % at 9.99 µM | actives 1.5% (n = 340,000) | recombinant FGF22 thermal shift, SYPRO orange fluorescence; percent of sucrose octasulfate shift, DMSO zero | Fibroblast growth factor 22 (Homo sapiens), Q9HCT0;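 active = mean Tm shift, scaled 0 neutral to 100 positive control, at about 1.3% or above, every replicate too, limit read from the data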
Target sequence (Q9HCT0 whole entry, looked up): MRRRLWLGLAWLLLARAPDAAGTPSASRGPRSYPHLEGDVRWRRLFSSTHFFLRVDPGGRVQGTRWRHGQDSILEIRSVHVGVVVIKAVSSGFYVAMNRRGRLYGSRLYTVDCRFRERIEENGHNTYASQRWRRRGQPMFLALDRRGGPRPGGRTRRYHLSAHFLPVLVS
F508del corr = F508del CFTR correction, initial screen, CFBE line, single point | CFBE cells, YFP halide quenching; stimulated with forskolin plus potentiator P3; % fluorescence drop versus neutral controls | activity (quench increase), % at 7.58 µM | actives 0.36% (n = 350,000);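 active = mean added fluorescence quench of at least 8% versus neutral control, with both replicates also reaching 8%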;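 note: cells transiently co-express mutant CFTR-F508del with the halide-sensitive YFP; corrector assay measuring rescue of mutant channel to the surface after 24 h compound exposure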
Active calls of the source: *; i = inactive; ? = inconclusive; nt = no result given; + = active, no number; [ ] = another dose, or the depositor's remark.

SMILES	E-sel inducer	S100A4 MyoIIA	HIV Env fusion	FGF22 binding	F508del corr
CC(C)(C)NCC(O)COc1ccc(Br)cc1 (configuration not stated)	nt	0	3	44*	0
O=C(O)c1ccc(S(=O)(=O)N(Cc2ccc(F)cc2)C2CCCCC2)cc1	nt	-2	13	0	2
C[C@@H]1CN([C@@H](C)CO)C(=O)c2cc(-c3ccccc3F)cnc2O[C@H]1CN(C)C(=O)c1cnccn1	0	24	nt	0	3
COc1ccc2c3c(n(C)c2c1)[C@@H](CO)N(C(=O)c1cnccn1)CC31CCN(C(=O)c2cnccn2)CC1	0	-5	-3[16.7 µM]	0	1
Cc1cc(N2CCN(c3nc4ccccc4s3)CC2)n2ncnc2n1	nt	nt	87*	nt	nt
CCNC(=O)C1(C)CCN(C(=O)c2cc(F)ccc2C)C1 (configuration not stated)	nt	0	-103	0	16*
CC1(C)C(=O)Nc2ccccc2N1C(=O)COC(=O)c1cc(Cl)cc(Cl)c1	0	-4	nt	0	-7
O=C(NCCC1=CCCCC1)C(=O)NCC1OCCCN1S(=O)(=O)c1ccc(F)cc1 (configuration not stated)	nt	1	26	44*	-1
CCCCCC(O)(c1ccc(OC)cc1)C(CN1CCOCC1)c1ccccc1 (configuration not stated)	0	-4	44	0	0
C[C@@H]1CCCCO[C@@H](CN(C)C(=O)Cc2ccccc2)[C@@H](C)CN([C@H](C)CO)C(=O)c2cc(NC(=O)Nc3ccccc3)ccc2O1	nt	-12	14[16.7 µM]	0	2
Cc1ccc(S(=O)(=O)N(CC(=O)NCCC2=CCCCC2)Cc2ccccc2)cc1	nt	nt	104*	nt	nt
O=C(NCCNC(=O)Nc1ccc(Cl)cc1)Nc1ccc(Cl)cc1	1	2	12	0	0
C[C@@H]1CN([C@@H](C)CO)C(=O)c2cc(-c3cccnc3)cnc2O[C@@H]1CN(C)C(=O)C1CCCCC1	0	nt	-10[16.7 µM]	nt	-4
CCOC(=O)[C@H](CCc1ccccc1)N[C@@H](C)C(=O)N1[C@H](C(=O)O)C[C@@H]2CCC[C@@H]21	1	-4	i	0	12*
C[C@@H]1CN([C@@H](C)CO)C(=O)Cc2cc(NC(=O)c3ccncc3)ccc2O[C@@H]1CN(C)C(=O)Nc1ccc(C(F)(F)F)cc1	74*	0	37[16.7 µM]	0	2
CC(=O)c1c(O)cc2c3c1OC(C)(C)C1CCC(C)(CC31)O2 (configuration not stated)	2	-10	69*	0	0
COc1cccc2c1C(=O)c1c(O)c3c(c(O)c1C2=O)C[C@@](O)(C(=O)CO)C[C@@H]3O[C@H]1C[C@H](N)[C@H](O)[C@H](C)O1	58*	178*	-339	0	31*
COc1ccc2c3c(n(C)c2c1)[C@@H](CO)N(C(=O)C1CCOCC1)CC31CCN(Cc2cccc(F)c2)CC1	0	6	70*[16.7 µM]	0	?
COc1ccc(S(=O)(=O)Nc2ccc3c(c2)CC(=O)N([C@H](C)CO)C[C@H](C)[C@@H](CN(C)C(=O)NC2CCCCC2)O3)cc1	53*	3	1[16.7 µM]	0	-3
CCOc1cc(C(=O)OCC(=O)Nc2cc(C)on2)ccc1OCC(C)C	nt	-3	-57	44*	4
COc1ccc(CNCCC(c2ccc(OC(C)C)cc2)C(C)C)cc1OC (configuration not stated)	nt	nt	77*	nt	nt
CC(NC(=O)c1ccc(S(=O)(=O)N(C)C)cc1)c1ccccc1 (configuration not stated)	1	nt	-9	nt	nt
Cc1ccc(C(=O)c2cnc3ccccc3c2-c2ccccc2)cc1	nt	nt	83*	nt	nt
CCC12C(=O)C(CC)(C(c3ccccc3)=C1c1ccccc1)[C@@H]1C(=O)N(c3ccc(C)cc3)C(=O)C12 (some centres not stated)	-1	-5	92*	0	nt
COc1cccc(-c2ccc3c(c2)[C@@H]2[C@@H](CCN2S(=O)(=O)c2cccc(OC)c2)[C@H](CO)N3)c1	-1	-17	nt	0	0
SMILES	E-sel inducer	S100A4 MyoIIA	HIV Env fusion	FGF22 binding	F508del corr
O=C(Cc1ccncc1)NCC[C@H]1CC[C@@H](NC(=O)C2CCCC2)[C@@H](CO)O1	0	-27	-2[16.7 µM]	0	4
COC(=O)[C@@]1(Cc2ccccc2)[C@H]2C(=O)N(C)C(=O)[C@H]2[C@H]2CN=C(SCc3ccc(C)cc3)N21	0	-4	-5	nt	4
COc1cccc2c1C(=O)c1c(O)c3c(c(O)c1C2=O)CC(O)(C(C)=O)CC3OC1CC(N(C)C)C(O)C(C)O1 (configuration not stated)	nt	+	58*	0	34*
O=C(CCn1c(=S)oc2ccccc21)Nc1ccccc1F	nt	-1	7	44*	-3
CC(C)NC(=O)Nc1cccc2c1O[C@H](CN(C)C(=O)NC(C)C)[C@H](C)CN([C@@H](C)CO)C2=O	0	10	nt	0	-1
COCC(=O)Nc1ccc2c(c1)C(=O)N(C)C[C@H](OC)[C@H](C)CN(Cc1cc(F)ccc1F)[C@H](C)CO2	0	-10	-9[16.7 µM]	0	1
Oc1c(N=Nc2ccccc2)sc2ccccc12	0	-11	-136	0	-4
CC(=O)c1ccc(NC(=S)Nc2ccc(Br)c(Cl)c2)cc1	nt	-1	8	1.4*	-1
O=C(CSc1nc2ccccc2c(=O)n1Cc1ccco1)c1ccc(F)cc1	nt	nt	58*	nt	nt
C[C@H](CO)N1C[C@H](C)[C@H](CN(C)C(=O)Nc2ccc(F)cc2)Oc2ccc(NC(=O)CCCCCC(=O)Nc3ccccc3N)cc2C1=O	-15	4	nt	0	-1
CN(Cc1ccccc1)S(=O)(=O)c1ccc(S(=O)(=O)N(Cc2ccc(F)cc2)C2CCCC2)cc1	nt	nt	58*	nt	nt
CCNC(=O)[C@@H]1[C@@H](CO)[C@@H]2Cn3c(ccc(-c4ccc(F)cc4)c3=O)[C@H]1N2Cc1ccccc1F	0	0	nt	0	2
CSc1cccc(NC(=O)CCNC(=O)c2ccco2)c1	4	-37	-8	43*	0
CO[C@H]1CC[C@H]2CCN(C)C(=O)[C@@H](C)[C@H](OC)CN(C)C(=O)c3cc(C#N)ccc3OC[C@H]1O2	0	98*	21[16.7 µM]	0	0
COc1cc(CN2CCN(c3cccc(C)c3C)CC2)cc([N+](=O)[O-])c1O	nt	1	13	43*	-1
COc1cccc2c1OCC/C2=N\NC(=O)C(C)Oc1ccc([N+](=O)[O-])cc1 (configuration not stated)	nt	0	-6	62*	-6
C[C@@H]1CN([C@@H](C)CO)C(=O)c2cc(C3=CCCCC3)cnc2O[C@H]1CN(C)C(=O)NC1CCCC1	117*	-37	-10[16.7 µM]	0	-2
COc1ccc(C(=O)c2cnc3ccccc3c2-c2ccccc2)cc1	nt	nt	91*	nt	nt
Cc1cc(S(=O)(=O)N2CCCC(C(=O)Nc3ccc(C(=O)O)cc3)C2)ccc1Cl (configuration not stated)	nt	-5	7	43*	0
